For series [1], the species on record is Mus musculus. Put plainly: Lethal dose in mice. It counts as functional.
For series [2], the system named is Mus musculus. The series is described as follows: Percent survival at 15 min time interval between administration (500mg/kg, ip) and irradiation* in mice. It counts as functional.
Series [3] has as its system Mus musculus. Put plainly: Percent survival at 2 hr time interval between administration (500 mg/kg, ip) and irradiation* in mice. It counts as functional.
In series [4] the test system is Mus musculus. Put plainly: Percent survival at 6 hr time interval between administration (500 mg/kg, ip) and irradiation* in mice. It counts as functional.
Series [5] concerns Mus musculus. Put plainly: Percent survival at 1 hr time interval between administration (500 mg/kg, ip) and irradiation* in mice. It counts as functional.
The subject of series [6] is Mus musculus. Put plainly: fecal levels excreted after administration of 2-(3-bromophenyl)thiazolidine(500 mg/kg) to mice measured at 0-30h. It counts as ADME, organism-based. The conditions noted are these: in vivo. The gist of the method:
(§1)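 Radiolabelled compound ([³⁵S] or [α-¹⁴C]) given intraperitoneally in Miglyol 812 to mice, which were then housed in separate metabolic cages and fed normally. Faeces were collected over 0-30 h, pounded and counted by liquid scintillation. Values are percent of injected dose, given as mean ± standard error. Each line has its own number of experiments.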

The test system of series [7] is Mus musculus. Put plainly: faecal levels excreted after administration of cysteamine (175 mg/kg) to mice measured at 0-30h. It counts as ADME, organism-based. The conditions noted are these: in vivo. In a few lines: as §1
Series [8] in a line: urine levels excreted after administration of cysteamine (175 mg/kg) to mice measured at 24-30 hr. It counts as ADME, organism-based. The note with it: mouse, read-out: Excretion. In a few lines:
(§2)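 [³⁵S]cysteamine 175 mg/kg given intraperitoneally in Miglyol 812 to mice, which were then housed in separate metabolic cages and fed normally. Urine was sampled at 6, 24 and 30 h and counted by liquid scintillation. Values are percent of injected dose excreted, as mean ± standard error of 4-5 experiments. The Mann-Whitney-Wilcoxon test was used for significance.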

The subject of series [9] is Mus musculus. The series is described as follows: urine levels excreted after administration of cysteamine (175 mg/kg) to mice measured at 0-24 hr. The note with it: in vivo. It counts as ADME, organism-based. The gist of the method:
as §2

Series [10] has as its system Mus musculus. The series is described as follows: urine levels excreted after administration of cysteamine (175 mg/kg) to mice measured at 0-6 hr. It counts as ADME, organism-based. The conditions noted are these: in vivo. In a few lines:
as §2

The test system of series [11] is Mus musculus. The series is described as follows: Percent survival at 15 min time interval between administration (225 mg/kg, ip) and irradiation* in mice. It counts as functional.
Series [12] relates to Mus musculus. Put plainly: Percent survival at 1 hr time interval between administration (225mg/kg, ip) and irradiation* in mice. It counts as functional.
Series [13] has as its system Mus musculus. Put plainly: Percent survival at 2 hr time interval between administration (225 mg/kg, ip) and irradiation* in mice. It counts as functional.
For series [14], the system named is Mus musculus. The series is described as follows: fecal levels excreted after administration of benzaldehyde (250 mg/kg) to mice measured at 0-30h. The note with it: in vivo. It counts as ADME, organism-based. In a few lines:
(§3)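 [α-14C]Benzaldehyde was given at 250 mg/kg intraperitoneally in Miglyol 812. Mice were kept in separate metabolic cages and fed normally. Urine was collected at 6, 24 and 30 h, and feces were pounded. Radioactivity was measured by liquid scintillation counting and expressed as percent of injected dose excreted, given as mean ± standard error of 4 experiments.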

The nature of series [15]: urine levels excreted after administration of benzaldehyde (250 mg/kg) to mice measured at 0-24 hr. It counts as ADME, organism-based. The note with it: mouse, read-out: Excretion. In a few lines: as §3
Series [16] deals with Mus musculus. Put plainly: urine levels excreted after administration of benzaldehyde (250 mg/kg) to mice measured at 0-6 hr. It counts as ADME, organism-based. The conditions noted are these: in vivo. The gist of the method: as §3
Series [17] can be described thus: urine levels excreted after administration of benzaldehyde (250 mg/kg) to mice measured at 24-30 hr. It counts as ADME, organism-based. The note with it: mouse, read-out: Excretion. In a few lines:
as §3

Series [18] relates to Mus musculus. The series is described as follows: fecal levels excreted after administration of 2-phenylthiazolidine (500 mg/kg) to mice measured at 0-30h. It counts as ADME, organism-based. The note with it: in vivo. In a few lines: as §1

These results are taken from ChEMBL document CHEMBL1122288, “Relationship between metabolism and radioprotective activity of 2-phenylthiazolidine and its m-bromo derivative” (J Med Chem, 1983).

A word on the LD50: it is the dose expected to kill half of the subjects tested.

Consider `c1ccc(C2NCCS2)cc1` (stereo not drawn), for which the 50% lethal dose (LD50) in the series listed under Mus musculus [1] came out at 1000 mg/kg. Also, the Survival with Mus musculus [2] is recorded as 100%; with Mus musculus [3], 100%; in the series on Mus musculus [4], 85%; in the series on Mus musculus [5] it was 100%.

Compound `Brc1cccc(C2NCCS2)c1` (stereo not drawn) registered an Excretion in the series on Mus musculus [6] of 0.43%. The compound also yielded an LD50 in the series filed under Mus musculus [1] of 1000 mg/kg. The values for the Survival with Mus musculus [2] and in the series with Mus musculus [5] were 20% and 100%, respectively.

For `NCCS` [CYSTEAMINE], the Excretion in the series with Mus musculus [7] is reported as 0.92%; in the series on Mus musculus [9], 55.7%; in the series on Mus musculus [10], 42.6%. Further, in series [8], the dose excreted was 4.1%. In the series listed under Mus musculus [1], the LD50 stood at 450 mg/kg. Moreover, the Survival in the series with Mus musculus [11] stood at 95%; with Mus musculus [12], 80%; in the series on Mus musculus [13] it was 45%.

`O=Cc1ccccc1` [BENZALDEHYDE]: the figures for the Excretion with Mus musculus [14] and in the series on Mus musculus [16] were 0.43% and 52.6%, respectively. Moreover, the figures for the dose excreted in series [15] and in series [17] were 84.2% and 5%, respectively.

`c1ccc(C2NCC[35S]2)cc1` (stereo in doubt; 1b) returned an Excretion with Mus musculus [18] of 0.6%.

`c1ccc(C2NCC[35S]2)cc1` (stereo in doubt; 1a) came in with an Excretion in the series with Mus musculus [18] of 0.42%.
